What all share (type): functional
Assay [1] relates to Mycobacterium tuberculosis. The assay can be described thus: Antitubercular activity against Mycobacterium tuberculosis H37Rv by microdilution method. Put shortly:
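Agar microdilution: serial two-fold compound dilutions in 7H10 agar, with H37Rv as test organism. MIC was the concentration completely inhibiting growth and colony-forming ability of M. tuberculosis.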

Assay [2] relates to Mycobacterium tuberculosis. The assay can be described thus: Antitubercular activity against Mycobacterium tuberculosis H37Rv by BACTEC method. Put shortly: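 Radiometric BACTEC 12B (7H12) broth; compounds from 1 mg/mL DMSO stock, DMSO-only controls, isoniazid and rifampin references. H37Rv inoculated at 10⁴–10⁵ CFU/mL, plus 1:100-diluted inoculum control. Incubated at 37 °C with daily GI readings until the 1:100 control reached GI 30. MIC was the concentration giving a final GI below the 1:100 control ([…] inhibition).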

In assay [3] the test system is Mycobacterium tuberculosis. The assay can be described thus: Antitubercular activity against Mycobacterium tuberculosis H37Rv by MABA assay.
The nature of assay [4]: Selectivity index, IC50 for vero cells to MIC for Mycobacterium tuberculosis H37Rv.

≈ marks a conversion by molar mass, not a printed value. A value given as a limit tells only on which side of the number the result lay.

`Oc1ccc(C(c2ccc(OCCN3CCCCC3)cc2)c2cc3ccccc3c3ccccc23)cc1` (centres undefined): the MIC in assay [1] came to 12.5 µg/mL (≈ 25.6 µM); in assay [2] it was 12.5 µg/mL (≈ 25.6 µM); in assay [3], 25 µg/mL (≈ 51.3 µM).
Regarding `COc1ccc(Cc2ccc(OCCN(C)C)cc2)cc1`, the MIC in assay [1] and in assay [3] was above 25 µg/mL throughout.
Turning to `COc1ccc(C(c2ccc(OCCN(C)C)cc2)c2c3ccccc3cc3ccccc23)cc1` (centres undefined), the MIC in assay [1] and in assay [3] was 12.5 µg/mL (≈ 27.1 µM) in each case.
For `COc1ccc(C(c2ccc(OCCN(C)C)cc2)c2cc3ccccc3c3ccccc23)cc1` (centres undefined), the MIC worked out at 25 µg/mL (≈ 54.2 µM) in assay [1], 12.5 µg/mL (≈ 27.1 µM) in assay [2] and 25 µg/mL (≈ 54.2 µM) in assay [3].
Turning to `COc1ccc(C(c2ccc(OCCN3CCCC3)cc2)c2cn(S(=O)(=O)c3ccccc3)c3ccccc23)cc1` (centres undefined), the MIC in assay [1] and in assay [3] was 12.5 µg/mL (≈ 22.1 µM) throughout.
For the molecule `CCN(CC)CCOc1ccc(C(c2ccc(OC)cc2)c2cc3ccccc3c3ccccc23)cc1` (centres undefined), the MIC in assay [1], in assay [2] and in assay [3] was 6.25 µg/mL (≈ 12.8 µM) in each case. Moreover, the Selectivity index in assay [4] worked out at 20.
With `CN(C)CCOc1ccc(C(c2ccc(O)cc2)c2cc3ccccc3c3ccccc23)cc1` (centres undefined), the minimal inhibitory concentration (MIC) in assay [1] was found to be 12.5 µg/mL (≈ 27.9 µM); in assay [2], 12.5 µg/mL (≈ 27.9 µM); in assay [3], 25 µg/mL (≈ 55.9 µM).
Take `COc1ccc(C(c2ccc(OCCN3CCCCC3)cc2)c2cn(S(=O)(=O)c3ccccc3)c3ccccc23)cc1` (centres undefined): the MIC in assay [1], in assay [2] and in assay [3] was 6.25 µg/mL (≈ 10.8 µM) each time. Also, the Selectivity index in assay [4] is given as 10.
With `CCN(CC)CCOc1ccc(C(c2ccc(O)cc2)c2cc3ccccc3c3ccccc23)cc1` (centres undefined), the MIC was 12.5 µg/mL (≈ 26.3 µM) in assay [1], 12.5 µg/mL (≈ 26.3 µM) in assay [2] and 25 µg/mL (≈ 52.6 µM) in assay [3].
For the molecule `CCN(CC)CCOc1ccc(C(c2ccc(OC)cc2)c2cccnc2)cc1` (centres undefined), the MIC in assay [1] was above 25 µg/mL; in assay [2] it was 12.5 µg/mL (≈ 32 µM); in assay [3] it was above 25 µg/mL.
Consider `COc1ccc(C(c2ccc(OCCN3CCCCC3)cc2)c2cc3ccccc3c3ccccc23)cc1` (centres undefined), for which the MIC in assay [1], in assay [2] and in assay [3] was 6.25 µg/mL (≈ 12.5 µM) each time. This molecule also had a Selectivity index in assay [4] of 10.
Regarding `COc1ccc(Cc2ccc(OCCN3CCCCC3)cc2)cc1`, the MIC in assay [1] and in assay [3] was above 25 µg/mL each time.
With `COc1ccc(C(c2ccc(OCCN3CCCC3)cc2)c2cccnc2)cc1` (centres undefined), the MIC in assay [1] was above 25 µg/mL; in assay [2], 12.5 µg/mL (≈ 32.2 µM); in assay [3], above 25 µg/mL.
`COc1ccc(C(c2ccc(OCCN(C)C)cc2)c2cccnc2)cc1` (centres undefined): the MIC in assay [1] and in assay [3] was above 25 µg/mL in each case.
Regarding `COc1ccc(C(c2ccc(OCCN3CCCC3)cc2)c2cc3ccccc3c3ccccc23)cc1` (centres undefined), the MIC in assay [1], in assay [2] and in assay [3] was 6.25 µg/mL (≈ 12.8 µM) each time. Also, the Selectivity index in assay [4] came out at 20.
Turning to `COc1ccc(C(c2ccc(OCCN(C)C)cc2)c2cn(S(=O)(=O)c3ccccc3)c3ccccc23)cc1` (centres undefined), the results for the MIC in assay [1] and in assay [3] were above 12.5 µg/mL and above 25 µg/mL, respectively.
For `CCN(CC)CCOc1ccc(C(c2ccc(OC)cc2)c2cn(S(=O)(=O)c3ccccc3)c3ccccc23)cc1` (centres undefined), in that order: 12.5 µg/mL (≈ 22 µM) and 12.5 µg/mL (≈ 22 µM).
On to `COc1ccc(C(c2ccc(OCCN3CCCCCC3)cc2)c2cn(S(=O)(=O)c3ccccc3)c3ccccc23)cc1` (centres undefined), for which the MIC in assay [1], in assay [2] and in assay [3] was 12.5 µg/mL (≈ 21 µM) in each case.
With `COc1ccc(C(c2ccc(OCCN3CCCCC3)cc2)c2cccnc2)cc1` (centres undefined), the MIC in assay [1] is above 25 µg/mL; in assay [2], 12.5 µg/mL (≈ 31.1 µM); in assay [3], above 25 µg/mL.

The values are drawn from ChEMBL document CHEMBL1143790, “Effect of substituents on diarylmethanes for antitubercular activity” (2007).
